Measured values taken from ChEMBL document CHEMBL1629465, “Efficient synthesis of novel 1,2,4-triazole fused acyclic and 21-28 membered macrocyclic and/or lariat macrocyclic oxaazathia crown compounds with potential antimicrobial activity” (2010).
≈ marks a conversion by molar mass, not a printed value.

Tests used:
Type in all cases: functional
Aspergillus fumigatus [1] = test: Antimicrobial activity against Aspergillus fumigatus RCMB 002008 at 1 mg/ml by agar diffusion technique; conditions: read-out: DIZ
Procedure, shortened: (§1)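 Agar well diffusion. Test compounds and reference standard drugs were diluted to 5.0, 2.5 and 1.0 mg/mL and applied to 0.6 cm wells. Inhibition zone beyond the control was scored as 0 (no inhibition), + (0.1–0.5 cm), ++ (0.6–1.0 cm) or +++ (1.0–1.5 cm).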

Aspergillus fumigatus [2] = test: Antimicrobial activity against Aspergillus fumigatus RCMB 002008 at 2.5 mg/ml by agar diffusion technique; conditions: read-out: DIZ; procedure, shortened: as §1
Penicillium italicum [3] = test: Antimicrobial activity against Penicillium italicum RCMB 001018 at 1 mg/ml by agar diffusion technique; conditions: read-out: DIZ; procedure, shortened: as §1
Penicillium italicum [4] = test: Antimicrobial activity against Penicillium italicum RCMB 001018 at 2.5 mg/ml by agar diffusion technique; conditions: read-out: DIZ; procedure, shortened: as §1
[5] = system: Syncephalastrum racemosum; test: Antimicrobial activity against Syncephalastrum racemosum RCMB 016001 at 1 mg/ml by agar diffusion technique; conditions: read-out: DIZ; procedure, shortened: as §1
[6] = system: Syncephalastrum racemosum; test: Antimicrobial activity against Syncephalastrum racemosum RCMB 016001 at 2.5 mg/ml by agar diffusion technique; conditions: read-out: DIZ; procedure, shortened: as §1
Candida albicans [7] = test: Antimicrobial activity against Candida albicans RCMB 005003 at 1 mg/ml by agar diffusion technique; conditions: read-out: DIZ; procedure, shortened: as §1
Candida albicans [8] = test: Antimicrobial activity against Candida albicans RCMB 005003 at 2.5 mg/ml by agar diffusion technique; conditions: read-out: DIZ; procedure, shortened: as §1
Candida albicans [9] = test: Antimicrobial activity against Candida albicans RCMB 005003 at 5 mg/ml by agar diffusion technique; conditions: read-out: DIZ; procedure, shortened: as §1
Staphylococcus aureus [10] = test: Antimicrobial activity against Staphylococcus aureus RCMB 106001 at 1 mg/ml by agar diffusion technique; conditions: read-out: DIZ; procedure, shortened: as §1
Staphylococcus aureus [11] = test: Antimicrobial activity against Staphylococcus aureus RCMB 106001 at 2.5 mg/ml by agar diffusion technique; conditions: read-out: DIZ; procedure, shortened: as §1
Staphylococcus aureus [12] = test: Antimicrobial activity against Staphylococcus aureus RCMB 106001 at 5 mg/ml by agar diffusion technique; conditions: read-out: DIZ; procedure, shortened: as §1
Pseudomonas aeruginosa [13] = test: Antimicrobial activity against Pseudomonas aeruginosa RCMB 102002 at 1 mg/ml by agar diffusion technique; conditions: read-out: DIZ; procedure, shortened: as §1
Pseudomonas aeruginosa [14] = test: Antimicrobial activity against Pseudomonas aeruginosa RCMB 102002 at 2.5 mg/ml by agar diffusion technique; conditions: read-out: DIZ; procedure, shortened: as §1
Pseudomonas aeruginosa [15] = test: Antimicrobial activity against Pseudomonas aeruginosa RCMB 102002 at 5 mg/ml by agar diffusion technique; conditions: read-out: DIZ; procedure, shortened: as §1
Bacillus subtilis [16] = test: Antimicrobial activity against Bacillus subtilis RCMB 101001 at 1 mg/ml by agar diffusion technique; conditions: read-out: DIZ; procedure, shortened: as §1
Bacillus subtilis [17] = test: Antimicrobial activity against Bacillus subtilis RCMB 101001 at 2.5 mg/ml by agar diffusion technique; conditions: read-out: DIZ; procedure, shortened: as §1
Escherichia coli [18] = test: Antimicrobial activity against Escherichia coli RCMB 103001 at 1 mg/ml by agar diffusion technique; conditions: read-out: DIZ; procedure, shortened: as §1
Escherichia coli [19] = test: Antimicrobial activity against Escherichia coli RCMB 103001 at 2.5 mg/ml by agar diffusion technique; conditions: read-out: DIZ; procedure, shortened: as §1
Aspergillus fumigatus [20] = test: Antimicrobial activity against Aspergillus fumigatus RCMB 002008 by twofold serial dilution method
Procedure, shortened: (§2)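 MIC was determined by further twofold serial dilution across twelve levels, from 1000 down to 0.49. Strains were the same bacterial, yeast and fungal RCMB isolates used in the diffusion screen.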

Penicillium italicum [21] = test: Antimicrobial activity against Penicillium italicum RCMB 001018 by twofold serial dilution method; procedure, shortened: as §2
[22] = system: Syncephalastrum racemosum; test: Antimicrobial activity against Syncephalastrum racemosum RCMB 016001 by twofold serial dilution method; procedure, shortened: as §2
Bacillus subtilis [23] = test: Antimicrobial activity against Bacillus subtilis RCMB 101001 by twofold serial dilution method; procedure, shortened: as §2
Escherichia coli [24] = test: Antimicrobial activity against Escherichia coli RCMB 103001 by twofold serial dilution method; procedure, shortened: as §2
Aspergillus fumigatus [25] = test: Antimicrobial activity against Aspergillus fumigatus RCMB 002008 at 5 mg/ml by agar diffusion technique; conditions: read-out: DIZ; procedure, shortened: as §1
[26] = system: Syncephalastrum racemosum; test: Antimicrobial activity against Syncephalastrum racemosum RCMB 016001 at 5 mg/ml by agar diffusion technique; conditions: read-out: DIZ; procedure, shortened: as §1
Bacillus subtilis [27] = test: Antimicrobial activity against Bacillus subtilis RCMB 101001 at 5 mg/ml by agar diffusion technique; conditions: read-out: DIZ; procedure, shortened: as §1
Candida albicans [28] = test: Antimicrobial activity against Candida albicans RCMB 005003 by twofold serial dilution method; procedure, shortened: as §2
Staphylococcus aureus [29] = test: Antimicrobial activity against Staphylococcus aureus RCMB 106001 by twofold serial dilution method; procedure, shortened: as §2
Pseudomonas aeruginosa [30] = test: Antimicrobial activity against Pseudomonas aeruginosa RCMB 102002 by twofold serial dilution method; procedure, shortened: as §2
Penicillium italicum [31] = test: Antimicrobial activity against Penicillium italicum RCMB 001018 at 5 mg/ml by agar diffusion technique; conditions: read-out: DIZ; procedure, shortened: as §1
Escherichia coli [32] = test: Antimicrobial activity against Escherichia coli RCMB 103001 at 5 mg/ml by agar diffusion technique; conditions: read-out: DIZ; procedure, shortened: as §1
[33] = Escherichia coli, RCMB 103001, read-out: MIC

| SMILES | zone of inhibition at 1000 µg/mL (Aspergillus fumigatus [1]) [mm] | zone of inhibition at 2500 µg/mL (Aspergillus fumigatus [2]) [mm] | zone of inhibition at 1000 µg/mL (Penicillium italicum [3]) [mm] | zone of inhibition at 2500 µg/mL (Penicillium italicum [4]) [mm] | zone of inhibition at 1000 µg/mL [5] [mm] | zone of inhibition at 2500 µg/mL [6] [mm] | zone of inhibition at 1000 µg/mL (Candida albicans [7]) [mm] | zone of inhibition at 2500 µg/mL (Candida albicans [8]) [mm] | zone of inhibition at 5000 µg/mL (Candida albicans [9]) [mm] | zone of inhibition at 1000 µg/mL (Staphylococcus aureus [10]) [mm] | zone of inhibition at 2500 µg/mL (Staphylococcus aureus [11]) [mm] | zone of inhibition at 5000 µg/mL (Staphylococcus aureus [12]) [mm] | zone of inhibition at 1000 µg/mL (Pseudomonas aeruginosa [13]) [mm] | zone of inhibition at 2500 µg/mL (Pseudomonas aeruginosa [14]) [mm] | zone of inhibition at 5000 µg/mL (Pseudomonas aeruginosa [15]) [mm] | zone of inhibition at 1000 µg/mL (Bacillus subtilis [16]) [mm] | zone of inhibition at 2500 µg/mL (Bacillus subtilis [17]) [mm] | zone of inhibition at 1000 µg/mL (Escherichia coli [18]) [mm] | zone of inhibition at 2500 µg/mL (Escherichia coli [19]) [mm] | MIC (Escherichia coli [24]; [33]) [µg/mL] | also measured |
| --- | --- | --- | --- | --- | --- | --- | --- | --- | --- | --- | --- | --- | --- | --- | --- | --- | --- | --- | --- | --- | --- |
| OC(COc1ccccc1/C=N\n1c(-c2cccnc2)n[nH]c1=S)COc1ccccc1/C=N\n1c(-c2cccnc2)n[nH]c1=S | 0 | 0 | 6 | 6 | 0 | 1 | 0 | 0 | 0 | 0 | 0 | 0 | 0 | 0 | 0 | 1 | 1 | 0 | 1 | 250 (≈ 384 µM) | MIC (Aspergillus fumigatus [20]): 250 µg/mL (≈ 384 µM); MIC (Aspergillus fumigatus [20]; Aspergillus fumigatus, RCMB 002008, read-out: MIC): 250 µg/mL (≈ 384 µM); MIC (Penicillium italicum [21]): 250 µg/mL (≈ 384 µM); MIC [22]: 250 µg/mL (≈ 384 µM); MIC ([22]; Syncephalastrum racemosum, RCMB 016001, read-out: MIC): 250 µg/mL (≈ 384 µM); MIC (Bacillus subtilis [23]): 250 µg/mL (≈ 384 µM); MIC (Bacillus subtilis [23]; Bacillus subtilis, RCMB 101001, read-out: MIC): 250 µg/mL (≈ 384 µM); MIC (Escherichia coli [24]): 250 µg/mL (≈ 384 µM) |
| C1=N\n2c(nnc2-c2cccnc2)SCCCCSc2nnc(-c3cccnc3)n2/N=C\c2ccccc2OCCCCOc2ccccc2/1 | 0 | 0 | 0 | 0 | 0 | 0 | 0 | 1 | – | 1 | 1 | – | 0 | 0 | – | 0 | 0 | 1 | 1 | 250 (≈ 356 µM) | zone of inhibition at 5000 µg/mL (Aspergillus fumigatus [25]): 0 mm; zone of inhibition at 5000 µg/mL [26]: 0 mm; zone of inhibition at 5000 µg/mL (Bacillus subtilis [27]): 0 mm; MIC (Candida albicans [28]): 250 µg/mL (≈ 356 µM); MIC (Candida albicans [28]; Candida albicans, RCMB 005003, read-out: MIC): 250 µg/mL (≈ 356 µM); MIC (Staphylococcus aureus [29]): 250 µg/mL (≈ 356 µM); MIC (Staphylococcus aureus [29]; Staphylococcus aureus, RCMB 106001, read-out: MIC): 250 µg/mL (≈ 356 µM); MIC (Pseudomonas aeruginosa [30]): 250 µg/mL (≈ 356 µM); MIC (Pseudomonas aeruginosa [30]; Pseudomonas aeruginosa, RCMB 102002, read-out: MIC): 250 µg/mL (≈ 356 µM) |
| OC1COc2ccccc2/C=N\n2c(nnc2-c2cccnc2)SCCCCSc2nnc(-c3cccnc3)n2/N=C\c2ccccc2OC1 | 0 | 0 | 0 | 0 | 0 | 0 | 0 | 0 | 0 | 0 | 0 | 1 | 0 | 0 | 0 | 1 | 1 | 0 | 0 | – | zone of inhibition at 5000 µg/mL (Aspergillus fumigatus [25]): 0 mm; zone of inhibition at 5000 µg/mL (Penicillium italicum [31]): 0 mm; zone of inhibition at 5000 µg/mL [26]: 0 mm; zone of inhibition at 5000 µg/mL (Bacillus subtilis [27]): 1 mm; zone of inhibition at 5000 µg/mL (Escherichia coli [32]): 0 mm |
